Results: ChEMBL document CHEMBL3098071, “Synthesis and evaluation of novel azoles as potent antifungal agents” (2014)
≈ marks a conversion by molar mass, not a printed value.

How the values were obtained:
Format in all cases: functional
[1] = test system: Candida albicans; experiment: Ratio of voriconazole MIC80 to compound MIC80 for Candida albicans SC5314
[2] = test system: Candida albicans; experiment: Ratio of itraconazole MIC80 to compound MIC80 for Candida albicans SC5314
[3] = test system: Nannizzia gypsea; experiment: Antimicrobial activity against Microsporum gypseum by broth microdilution method
[4] = test system: Aspergillus fumigatus; experiment: Antimicrobial activity against Aspergillus fumigatus by broth microdilution method
[5] = test system: Trichophyton rubrum; experiment: Antimicrobial activity against Trichophyton rubrum by broth microdilution method
[6] = test system: Nakaseomyces glabratus; experiment: Antimicrobial activity against Candida glabrata by broth microdilution method
[7] = test system: Cryptococcus neoformans; experiment: Antimicrobial activity against Cryptococcus neoformans after 72 hrs by broth microdilution method
How it was run: (§1)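 Broth microdilution in 96-well plates following NCCLS methods. Compounds were dissolved in DMSO, serially diluted in growth medium, inoculated and incubated at 35°C. MIC read at 24 h for Candida albicans and at 72 h for Cryptococcus neoformans. MIC80 is the first well with about 80% less growth than the drug-free well. Values are means of three replicate tests.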

[8] = test system: Candida parapsilosis; experiment: Antimicrobial activity against Candida parapsilosis by broth microdilution method; conditions: Lodderomyces parapsilosis
[9] = test system: Candida albicans; experiment: Antimicrobial activity against Candida albicans SC5314 after 24 hrs by broth microdilution method; conditions: SC5314, 24 h; how it was run: as §1
[10] = test system: Candida albicans; experiment: Antimicrobial activity against Candida albicans Y0109 after 24 hrs by broth microdilution method; conditions: Y0109, 24 h; how it was run: as §1

| Compound | Ratio [1] | Ratio [2] | MIC80 [3] | MIC80 [4] | MIC80 [5] | MIC80 [6] | MIC80 [7] | MIC80 [8] | MIC80 [9] | MIC80 [10] |
| --- | --- | --- | --- | --- | --- | --- | --- | --- | --- | --- |
| OC(CN1CCN(CCCSc2nnc(-c3ccccc3Cl)o2)CC1)(Cn1cncn1)c1ccc(F)cc1F (centres undefined) | 16 | 64 | 4 µg/mL (≈ 6.94 µM) | > 64 µg/mL | 0.25 µg/mL (≈ 0.434 µM) | 0.25 µg/mL (≈ 0.434 µM) | 0.25 µg/mL (≈ 0.434 µM) | 0.25 µg/mL (≈ 0.434 µM) | 0.0039 µg/mL (≈ 0.00677 µM) | 0.0039 µg/mL (≈ 0.00677 µM) |
| OC(CN1CCN(CCCSc2nnc(-c3ccc(Cl)cc3)o2)CC1)(Cn1cncn1)c1ccc(F)cc1F (centres undefined) | 16 |  | 4 µg/mL (≈ 6.94 µM) | > 64 µg/mL | 0.25 µg/mL (≈ 0.434 µM) | 0.0625 µg/mL (≈ 0.108 µM) | 0.0625 µg/mL (≈ 0.108 µM) | 0.0625 µg/mL (≈ 0.108 µM) | 0.0039 µg/mL (≈ 0.00677 µM) | 0.0625 µg/mL (≈ 0.108 µM) |
| OC(Cn1cncn1)(Cn1cncn1)c1ccc(F)cc1F [FLUCONAZOLE] |  |  | 8 µg/mL (≈ 26.1 µM) | 8 µg/mL (≈ 26.1 µM) | > 64 µg/mL | 1 µg/mL (≈ 3.27 µM) | 1 µg/mL (≈ 3.27 µM) | 1 µg/mL (≈ 3.27 µM) | 0.5 µg/mL (≈ 1.63 µM) | 0.5 µg/mL (≈ 1.63 µM) |
| N#Cc1ccccc1-c1nnc(SCCCN2CCN(CC(O)(Cn3cncn3)c3ccc(F)cc3F)CC2)o1 (centres undefined) |  |  | 1 µg/mL (≈ 1.76 µM) | > 64 µg/mL | 0.25 µg/mL (≈ 0.441 µM) | 0.125 µg/mL (≈ 0.221 µM) | 0.25 µg/mL (≈ 0.441 µM) | 0.25 µg/mL (≈ 0.441 µM) | 0.125 µg/mL (≈ 0.221 µM) | 0.125 µg/mL (≈ 0.221 µM) |
| COc1ccc(-c2nnc(SCCCN3CCN(CC(O)(Cn4cncn4)c4ccc(F)cc4F)CC3)o2)cc1 (centres undefined) |  |  | 0.25 µg/mL (≈ 0.437 µM) | > 64 µg/mL | 0.25 µg/mL (≈ 0.437 µM) | 0.25 µg/mL (≈ 0.437 µM) | 0.25 µg/mL (≈ 0.437 µM) | 0.25 µg/mL (≈ 0.437 µM) | 0.25 µg/mL (≈ 0.437 µM) | 0.25 µg/mL (≈ 0.437 µM) |
| C[C@@H](c1ncncc1F)[C@](O)(Cn1cncn1)c1ccc(F)cc1F [VORICONAZOLE] |  |  | 0.125 µg/mL (≈ 0.358 µM) | 0.0625 µg/mL (≈ 0.179 µM) | 0.25 µg/mL (≈ 0.716 µM) | 0.0625 µg/mL (≈ 0.179 µM) | 0.0156 µg/mL (≈ 0.0447 µM) | 0.0625 µg/mL (≈ 0.179 µM) | 0.0625 µg/mL (≈ 0.179 µM) | 0.0625 µg/mL (≈ 0.179 µM) |
| O=[N+]([O-])c1ccccc1-c1nnc(SCCCN2CCN(CC(O)(Cn3cncn3)c3ccc(F)cc3F)CC2)o1 (centres undefined) |  |  | 0.25 µg/mL (≈ 0.426 µM) | > 64 µg/mL | 0.25 µg/mL (≈ 0.426 µM) | 0.25 µg/mL (≈ 0.426 µM) | 0.125 µg/mL (≈ 0.213 µM) | 0.125 µg/mL (≈ 0.213 µM) | 0.125 µg/mL (≈ 0.213 µM) | 0.25 µg/mL (≈ 0.426 µM) |
| O=[N+]([O-])c1ccc(-c2nnc(SCCCN3CCN(CC(O)(Cn4cncn4)c4ccc(F)cc4F)CC3)o2)cc1 (centres undefined) |  |  | 1 µg/mL (≈ 1.7 µM) | > 64 µg/mL | 1 µg/mL (≈ 1.7 µM) | 0.125 µg/mL (≈ 0.213 µM) | 0.25 µg/mL (≈ 0.426 µM) | 0.125 µg/mL (≈ 0.213 µM) | 0.25 µg/mL (≈ 0.426 µM) | 0.125 µg/mL (≈ 0.213 µM) |
| Cc1cccc(-c2nnc(SCCCN3CCN(CC(O)(Cn4cncn4)c4ccc(F)cc4F)CC3)o2)c1 (centres undefined) |  |  | 1 µg/mL (≈ 1.8 µM) | > 64 µg/mL | 1 µg/mL (≈ 1.8 µM) | 1 µg/mL (≈ 1.8 µM) | 1 µg/mL (≈ 1.8 µM) | 4 µg/mL (≈ 7.2 µM) | 0.125 µg/mL (≈ 0.225 µM) | 0.25 µg/mL (≈ 0.45 µM) |
| OC(CN1CCN(CCCSc2nnc(-c3ccccc3)o2)CC1)(Cn1cncn1)c1ccc(F)cc1F (centres undefined) |  |  | 1 µg/mL (≈ 1.85 µM) | > 64 µg/mL | 0.25 µg/mL (≈ 0.462 µM) | 0.0625 µg/mL (≈ 0.115 µM) | 0.0625 µg/mL (≈ 0.115 µM) | 0.0625 µg/mL (≈ 0.115 µM) | 0.0156 µg/mL (≈ 0.0288 µM) | 0.0156 µg/mL (≈ 0.0288 µM) |
| COc1cccc(-c2nnc(SCCCN3CCN(CC(O)(Cn4cncn4)c4ccc(F)cc4F)CC3)o2)c1 (centres undefined) |  |  | 0.25 µg/mL (≈ 0.437 µM) | > 64 µg/mL | 0.0625 µg/mL (≈ 0.109 µM) | 0.25 µg/mL (≈ 0.437 µM) | 0.25 µg/mL (≈ 0.437 µM) | 0.25 µg/mL (≈ 0.437 µM) | 0.25 µg/mL (≈ 0.437 µM) | 0.25 µg/mL (≈ 0.437 µM) |
| OC(CN1CCNCC1)(Cn1cncn1)c1ccc(F)cc1F (centres undefined) |  |  | 16 µg/mL (≈ 49.5 µM) | > 64 µg/mL | 1 µg/mL (≈ 3.09 µM) | 0.25 µg/mL (≈ 0.773 µM) | 4 µg/mL (≈ 12.4 µM) | 2 µg/mL (≈ 6.19 µM) | 0.5 µg/mL (≈ 1.55 µM) | 1 µg/mL (≈ 3.09 µM) |
